Values joined by “and” are separate entries in the source; they are usually repeats but may differ in a detail not shown here. Equal entries are not always repeated.
Assays:
[1] = test system: NAADP-mediated Ca^2+ release; assay: NAADP-mediated Ca2+ release bioassay in sea urchin egg homogenate; type: biochemical, Lytechinus pictus; settings: for Ca2+ release induced by the compound itself in the bioassay: compound at 125 μM
[2] = test system: sea urchin egg binding protein (NAADP receptor); assay: [32P]NAADP radioligand displacement binding assay, sea urchin egg homogenate; design: species or system Lytechinus pictus
[3] = test system: intact sea urchin eggs; assay: NAADP-induced Ca2+ release in intact sea urchin eggs; type: cell-based; settings: 100 μM compound in artificial seawater; NAADP microinjected
[4] = test system: mouse pancreatic beta cells; assay: NAADP-mediated Ca2+ spiking in patch-clamped pancreatic beta cells; type: cell-based; settings: pre-incubation with 125 μM in bathing solution; NAADP 50 nM via patch pipette
Outline: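 Whole-cell patch clamp at room temperature. Borosilicate pipettes were 3–5 MΩ and the holding potential was −70 mV. Test compound was pre-incubated in the bath. Read-out was Ca2+-dependent current traces.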

[5] = test system: glucose-induced Ca^2+ increases in mouse pancreatic islets; assay: glucose-induced Ca2+ signaling in isolated pancreatic islets; type: cell-based; settings: isolated mouse islet, glucose 10 mM, compound 100 μM
[6] = test system: voltage-gated Ca^2+ channels; assay: KCl depolarization-induced Ca2+ transient in islets; type: cell-based, mouse; settings: 100 μM compound; glucose 10 mM, diazoxide 100 μM, KCl 45 mM
Outline: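 Pancreatic beta cells loaded with fura-PE3 acetoxymethyl ester for Ca2+ imaging. Cells were held in glucose and diazoxide, then depolarized with KCl with or without test compound in the bath. Data given as mean ± standard error of the mean and compared by one-tailed t-tests.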

[7] = test system: mitochondrial metabolism (NAD(P)H); assay: glucose-induced NAD; type: cell-based, mouse; settings: 100 μM compound
Outline: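 Islets of Langerhans were pre-incubated 60 min at 37°C in control medium containing 3 mM glucose. NAD(P)H autofluorescence was recorded at 360 nm excitation and >470 nm emission. Changes were expressed as percent of basal values within the same islet.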

[8] = solubility in 25% dimethylsulfoxide or 25% dimethylformamide; type: physicochemical
[9] = test system: cyclic ADP-ribose-mediated Ca^2+ release; assay: cyclic ADP-ribose-mediated Ca2+ release in sea urchin egg homogenate; type: biochemical, Lytechinus pictus; settings: read-out: EC50, Ca2+ release
Outline: (§1)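 Lytechinus pictus egg homogenate with the Ca2+ dye fluo-3 and ATP. Second messenger added and Ca2+ release followed as fluo-3 fluorescence (RFU), in a plate reader (2-4 replicates) or a fluorimeter.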

[10] = test system: inositol 1,4,5-trisphosphate-mediated Ca^2+ release; assay: inositol 1,4,5-trisphosphate-mediated Ca2+ release in sea urchin egg homogenate; type: biochemical, Lytechinus pictus; settings: read-out: EC50, Ca2+ release
Outline: as §1

nicotinic acid adenine dinucleotide phosphate [NAADP, reference compound]
EC50 ([1]; read-out: EC50, Ca2+ release, sea urchin egg homogenate): 0.035 µM and 0.03 to 0.05 µM

COc1ccc(C2N[C@H](C(=O)O)Cc3c2[nH]c2ccccc32)cc1CN1CCN(c2ccccc2F)CC1 (stereo partly shown) [Ned-19]
Hill coefficient, inhibition of NAADP-mediated Ca2+ release ([1]; commercial Ned-19): −0.6 | effect on NAADP concentration-response curve ([1]; constant presence of 125 μM compound (figure legend: 100 μM)): reduced the maximum release and shifted the EC50 to the right | dissociation from the NAADP receptor (recovery of [32P]NAADP binding) ([2]; Ned-19 10 μM, after 5 days of incubation): only about half the bound Ned-19 dissociates | Hill coefficient, [32P]NAADP binding competition ([2]; commercial Ned-19): −2.3 | NAADP-induced Ca2+ increase in intact sea urchin eggs [3]: failed to elicit a Ca^2+ increase | NAADP-mediated Ca2+ spiking [4]: blocked NAADP-mediated Ca^2+ spiking | effect on glucose-induced Ca2+ signal [5]: reduced the amplitude of the oscillations and reduced the elevated plateau to the nonstimulated level | KCl depolarization-induced Ca2+ transient [6]: unaltered | glucose-induced increase in NADH and NADPH fluorescence [7]: still occurred

FC(F)(F)c1cccc(N2CCN(Cn3nc(COc4ccccc4)n(-c4ccccc4)c3=S)CC2)c1 [Ned-16]
Ca2+ release induced by the compound itself in the bioassay [1]: induced irreversible Ca^2+ release

COc1ccc2[nH]c(C(=O)O)c(CCNC(=O)CO/N=C3/C=C[C@@]4(C)C(=C3)CC[C@@H]3[C@H]4CC[C@]4(C)[C@H]3CC[C@]4(C)O)c2c1 [Nrd-10]
Ca2+ release induced by the compound itself in the bioassay [1]: induced irreversible Ca^2+ release

CCC(=O)N1N=C(c2ccc(C3=NN(C(=O)CC)[C@H](c4cccc(OC)c4OC)C3)cc2)C[C@H]1c1cccc(OC)c1OC [Nrd-11]
solubility [8]: sparingly soluble

C=C1NN(c2nc(-c3cccc([N+](=O)[O-])c3)cs2)C(=O)/C1=N/Nc1ccc(Cl)cc1C(=O)c1ccccc1 [Nrd-7]
solubility [8]: sparingly soluble

N=c1c2ncn3c2ncn1[C@@H]1O[C@H](COP(=O)(O)OP(=O)(O)OC[C@H]2O[C@@H]3[C@H](O)[C@@H]2O)[C@@H](O)[C@H]1O [cADPR, cyclic ADP-ribose]
EC50 [9]: 0.3 µM

— publication PMC2659327 (Nature chemical biology, 2009)
